In ChEMBL document CHEMBL1123837, “1-Amino-substituted 4-methyl-5H-pyrido[3',4':4,5]pyrrolo[3,2-c]pyridines: a new class of antineoplastic agents” (J Med Chem, 1987):
The source made the active and inactive calls. No cut-off for these calls is given here.

Key:
[1] = system: Mus musculus; assay: In vivo antitumor activity was determined against P388 leukemia cells expressed as treated/control at the dose of (1.25-20)mg/kg; IA = Inactive; assay type: functional, organism-based
Outline: (§1)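 Following NCI protocols, 10^6 viable P388 leukemia cells were inoculated ip on day 0 into male or female CDF1 hybrid mice, 10 per test group. Compounds in distilled water were given ip (0.1 mL/10 g body weight) at various doses on days 1–5. T/C = median survival day of treated / median survival day of negative controls × 100.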

[2] = system: L1210; assay: (§2) In vitro cytotoxicity against L1210 cells was determined after 48 hours of incubation; assay type: functional, Mus musculus; details: Mus musculus, L1210, 48 h; read-out: ID50 (the source's name)
Outline: (§3)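 Exponentially growing L1210 cells were cultured in RPMI 1640 with 2 mM glutamine, penicillin/streptomycin and 10% fetal calf serum, under 5% CO2 at 37 °C. Drugs dissolved in distilled water were added to cells at 0.8 × 10^5 cells/mL for 48 h, then cells were counted. ID50 was estimated by regression of dose-response data, as the mean of two values from two independent experiments.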

[3] = system: Calf thymus DNA; assay: Binding affinity for DNA by ethidium bromide displacement assay; assay type: nucleic-acid assay; details: Bos taurus
Outline: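 Competitive ethidium bromide displacement with calf thymus DNA at 10 µg/mL in 20 mM Na phosphate buffer, 0.1 M NaCl, 1 mM EDTA, pH 7.4. The apparent DNA affinity constant is given in 10^6 M^-1 ± standard deviation, from 6 values across two independent experiments.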

[4] = system: Mus musculus; assay: In vivo antitumor activity was determined against P388 leukemia cells expressed as treated/control at the dose of (5-60)mg/kg; IA = Inactive; assay type: functional, organism-based; outline: as §1
[5] = system: Mus musculus; assay: In vivo antitumor activity was evaluated on L1210 leukemia model and number of survivors (animals) was determined at 40 mg/kg dosage concentration; number of survivors given as 0/10; assay type: functional
Outline: (§4)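 L1210 leukemia, 10^5 viable cells inoculated ip on day 0 into CDF1 hybrid male or female mice, 10 mice per group. Compounds were given ip in distilled water (0.1 mL/10 g body weight) on days 1-5. Vehicle controls were treated the same way. NCI protocols were followed. T/C = median survival day of treated mice / median survival day of vehicle controls × 100.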

[6] = system: Mus musculus; assay: In vivo antitumor activity was evaluated on L1210 leukemia model and percent of treated/control of tumor cells was determined at 1.25 mg/kg dosage concentration; assay type: functional
Outline: as §1, with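 “10^5” for “10^6”, “L1210” for “P388”, “dosed” for “given”, “daily” for “at various doses”, “treated mice” for “treated”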

[7] = system: Mus musculus; assay: In vivo antitumor activity was evaluated on L1210 leukemia model and percent of treated/control of tumor cells was determined at 20 mg/kg dosage concentration; assay type: functional; outline: as §4
[8] = system: Mus musculus; assay: In vivo antitumor activity was determined against P388 leukemia cells expressed as treated/control at the dose of 40 mg/kg; assay type: functional; outline: as §1
[9] = system: Mus musculus; assay: In vivo antitumor activity was evaluated on L1210 leukemia model and weight change in tumors was determined at 1.25 mg/kg dosage concentration; assay type: functional
[10] = system: Mus musculus; assay: In vivo antitumor activity was evaluated on L1210 leukemia model and percent of treated/control of tumor cells was determined at 2.5 mg/kg dosage concentration.; assay type: functional
Outline: as §1, with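 “10^5” for “10^6”, “L1210” for “P388”, “dosed” for “given”, “daily” for “at various doses”, “treated mice” for “treated”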

[11] = system: Mus musculus; assay: In vivo antitumor activity was evaluated on L1210 leukemia model and percent of treated/control of tumor cells was determined at 5 mg/kg dosage concentration; assay type: functional
Outline: as §1, with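 “10^5” for “10^6”, “L1210” for “P388”, “dosed” for “given”, “daily” for “at various doses”, “treated mice” for “treated”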

[12] = system: Mus musculus; assay: In vivo antitumor activity was evaluated on L1210 leukemia model and weight change in tumors was determined at 5 mg/kg dosage concentration; assay type: functional
[13] = system: Mus musculus; assay: In vivo antitumor activity was evaluated on L1210 leukemia model and weight change in tumors was determined at 10 mg/kg dosage concentration; assay type: functional
[14] = system: Mus musculus; assay: In vivo antitumor activity was evaluated on L1210 leukemia model and percent of treated/control of tumor cells was determined at 10 mg/kg dosage concentration; assay type: functional
Outline: as §1, with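 “10^5” for “10^6”, “L1210” for “P388”, “dosed” for “given”, “daily” for “at various doses”, “treated mice” for “treated”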

[15] = system: Mus musculus; assay: In vivo antitumor activity was evaluated on L1210 leukemia model and median survival day was determined at 1.25 mg/kg dosage concentration; assay type: functional; outline: as §4
[16] = system: Mus musculus; assay: In vivo antitumor activity was evaluated on L1210 leukemia model and median survival day was determined at 2.5 mg/kg dosage concentration.; assay type: functional; outline: as §4
[17] = system: Mus musculus; assay: In vivo antitumor activity was evaluated on L1210 leukemia model and median survival day was determined at 5 mg/kg dosage concentration; assay type: functional; outline: as §4
[18] = system: Mus musculus; assay: In vivo antitumor activity was evaluated on L1210 leukemia model and median survival day was determined at 40 mg/kg dosage concentration; assay type: functional; outline: as §4
[19] = system: Mus musculus; assay: In vivo antitumor activity was determined against P388 leukemia cells expressed as treated/control at the dose of 50 mg/kg; assay type: functional; outline: as §1
[20] = system: Mus musculus; assay: In vivo antitumor activity was evaluated on L1210 leukemia model and weight change in tumors was determined at 2.5 mg/kg dosage concentration.; assay type: functional
[21] = system: Mus musculus; assay: In vivo antitumor activity was evaluated on L1210 leukemia model and number of survivors (animals) was determined at 1.25 mg/kg dosage concentration; number of survivors given as 0/10; assay type: functional; outline: as §4
[22] = system: Mus musculus; assay: In vivo antitumor activity was evaluated on L1210 leukemia model and median survival day was determined at 10 mg/kg dosage concentration; assay type: functional; outline: as §4
[23] = system: Mus musculus; assay: In vivo antitumor activity was evaluated on L1210 leukemia model and percent of treated/control of tumor cells was determined at 40 mg/kg dosage concentration; assay type: functional
Outline: as §1, with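 “10^5” for “10^6”, “L1210” for “P388”, “dosed” for “given”, “daily” for “at various doses”, “treated mice” for “treated”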

[24] = system: Mus musculus; assay: In vivo antitumor activity was evaluated on L1210 leukemia model and median survival day was determined at 20 mg/kg dosage concentration; assay type: functional; outline: as §4
[25] = system: Mus musculus; assay: In vivo antitumor activity was evaluated on L1210 leukemia model and number of survivors (animals) was determined at 2.5 mg/kg dosage concentration; number of survivors given as 0/10; assay type: functional; outline: as §4
[26] = system: Mus musculus; assay: In vivo antitumor activity was evaluated on L1210 leukemia model and number of survivors (animals) was determined at 10 mg/kg dosage concentration; number of survivors given as 3/10; assay type: functional; outline: as §4
[27] = system: Mus musculus; assay: In vivo antitumor activity was evaluated on L1210 leukemia model and weight change in tumors was determined at 20 mg/kg dosage concentration; assay type: functional
[28] = system: Mus musculus; assay: In vivo antitumor activity was evaluated on L1210 leukemia model and number of survivors (animals) was determined at 20 mg/kg dosage concentration; number of survivors given as 0/10; assay type: functional; outline: as §4
[29] = system: Mus musculus; assay: In vivo antitumor activity was evaluated on L1210 leukemia model and weight change in tumors was determined at 50 mg/kg dosage concentration; assay type: functional
[30] = system: Mus musculus; assay: In vivo antitumor activity was determined against P388 leukemia cells expressed as number of animals survived; assay type: functional
Outline: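 P388 leukemia, 10^6 viable cells inoculated ip on day 0 into CDF1 hybrid male or female mice, 10 mice per group. Compounds were given ip in distilled water (0.1 mL/10 g body weight) at various doses on days 1-5. Vehicle controls were treated the same way. NCI protocols were followed.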

[31] = system: Mus musculus; assay: In vivo antitumor activity was evaluated on L1210 leukemia model and number of survivors (animals) was determined at 50 mg/kg dosage concentration; number of survivors given as 0/10; assay type: functional; outline: as §4
[32] = system: Mus musculus; assay: In vivo antitumor activity was determined against P388 leukemia cells expressed as treated/control at the dose of 20 mg/kg; assay type: functional; outline: as §1
[33] = system: Mus musculus; assay: In vivo antitumor activity was evaluated on L1210 leukemia model and median survival day was determined at 50 mg/kg dosage concentration; assay type: functional; outline: as §4
[34] = system: Mus musculus; assay: In vivo antitumor activity was evaluated on L1210 leukemia model and number of survivors (animals) was determined at 5 mg/kg dosage concentration; number of survivors given as 0/10; assay type: functional; outline: as §4
[35] = system: Mus musculus; assay: In vivo antitumor activity was evaluated on L1210 leukemia model and weight change in tumors was determined at 40 mg/kg dosage concentration; assay type: functional
[36] = system: Mus musculus; assay: In vivo antitumor activity was evaluated on L1210 leukemia model and percent of treated/control of tumor cells was determined at 50 mg/kg dosage concentration; assay type: functional
Outline: as §1, with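 “10^5” for “10^6”, “L1210” for “P388”, “dosed” for “given”, “daily” for “at various doses”, “treated mice” for “treated”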

[37] = system: Mus musculus; assay: In vivo antitumor activity was determined against P388 leukemia cells expressed as treated/control at the dose of 10 mg/kg; assay type: functional; outline: as §1
[38] = as §2; assay type: cell-based; details: mouse, read-out: ID50; outline: as §3
[39] = system: Mus musculus; assay: In vivo antitumor activity was determined against P388 leukemia cells expressed as treated/control at the dose of 40 mg/kg; T = toxic at this dose; assay type: organism-based; design: dose 40 mg/kg; outline: as §1
[40] = system: Mus musculus; assay: In vivo antitumor activity was determined against P388 leukemia cells expressed as treated/control at the dose of (2.5-20)mg/kg; IA = Inactive; assay type: functional, organism-based; outline: as §1
[41] = system: Mus musculus; assay: In vivo antitumor activity was determined against P388 leukemia cells expressed as treated/control at yhe dose of 2.5-40 mg/kg; IA = Inactive; assay type: functional, organism-based; outline: as §1

In the case of `CCCN(CCC)CCCNc1[nH]cc(C)c2nc3ccncc3c1-2`, the T/C [1] is reported as “inactive”, the IC50 [2] is reported as 3.3 µM and the K aff [3] is reported as 8000 M⁻¹.
With `CN(C)CCCNc1nccc2c1c1cnccc1n2C` the T/C [4] was “inactive”, the IC50 [2] was 1.2 µM and the K aff [3] was 20000 M⁻¹.
Compound `Cc1c[nH]c(NCCCN(C)C)c2c3cnccc3nc1-2` has a Survivors [5] of 0, a T/C [6] of 127.5% and a T/C [7] of 169.5%. It also gave a T/C [8] of 184, a Weight changes [9] of 0.3 g and a T/C [10] of 140%. The T/C [11] was 152%, the Weight changes [12] was 0.3 g and the Weight changes [13] was 0.5 g. It also gave a T/C [14] of 177%, a Median survival day [15] of 11.75 and a Median survival day [16] of 12.9. The Median survival day [17] was 14, the Median survival day [18] was 9.25 and the T/C [19] was 181. For the same compound, the Weight changes [20] was 0.3 g, the Survivors [21] was 0 and the Median survival day [22] was 16.25. The T/C [23] was 100%, the Median survival day [24] was 15.6 and the Survivors [25] was 0. For the same compound, the Survivors [26] was 3, the Weight changes [27] was -1.7 g and the Survivors [28] was 0. It also gave a Weight changes [29] of -2.4 g, a Survivors [30] of 1 and a Survivors [31] of 0. It also gave an IC50 [2] of 0.16 µM, a T/C [32] of 186 and a Median survival day [33] of 8.2. The Survivors [34] was 0, the Weight changes [35] was -1.1 g and the K aff [3] was 20000 M⁻¹. It also gave a T/C [36] of 89% and a T/C [37] of 156.
In the case of `CCN(CC)CCCNc1[nH]ccc2nc3ccncc3c1-2`, the CC50 at 48 h [38] is reported as 46 µM, the T/C [39] is reported as “Toxic” and the T/C [40] is reported as “inactive”. The K aff [3] was 15000 M⁻¹.
With `Cc1cnc(NCCCN2CCCCC2)c2c3cnccc3n(C)c12` the T/C [41] was “inactive”, the IC50 [2] was 3.6 µM and the K aff [3] was 0.06.
